# Measured values of several laboratories.
# Each line is one published result; the experiments were not run side by side.
# Target: Rho-associated protein kinase 1 (ROCK1, Homo sapiens, UniProt Q13464)
Compound,effect on,action,method,concentration,measurement,result
COc1ncccc1-c1cnn2ccc(N3CCN(C(=O)OC(C)C)CC3)nc12,binding,,competition with immobilised ligand,1 µM,remaining binding,95%
Nc1ncc(-c2nc(N3CCOCC3)nc(N3CCOCC3)n2)c(C(F)F)n1,binding,,competition with immobilised ligand,10 µM,remaining binding,99%
CC(C)(C)c1cc(C=C(C#N)C#N)cc(Br)c1O,enzyme activity,inhibitor,,0.5 µM,remaining activity,82.9%
Cn1cncc1[C@](O)(COc1ccc(C#N)cc1-c1ccc(OC(F)(F)F)cc1)c1ccc(C#N)cc1,cell-free assay,,competition with immobilised ligand,1 µM,remaining binding,100%
O=c1[nH]c2ccccc2n1C1CCN(Cc2ccc(-c3[nH]c4cc5ncnc5cc4nc3-c3ccccc3)cc2)CC1,cell-free assay,,,0.5 µM,remaining signal,101%
Cn1cc(-c2cccc(N3CCc4c(sc5c4CC(C)(C)C5)C3=O)c2CO)cc(Nc2ccncn2)c1=O,enzyme activity,inhibitor,,1 µM,inhibition,1%
N#CC1(c2ccccn2)CCN(Cc2cc(C(=O)O)c(=O)n3ccccc23)CC1,cell-free assay,,competition with immobilised ligand,1 µM,remaining binding,86%
Cn1cc(-c2cc(F)cc(N3CCn4c(cc5c4CCCC5)C3=O)c2CO)cc(Nc2ccc(N3CCN(C4COC4)CC3)cn2)c1=O,enzyme activity,inhibitor,,0.1 µM,inhibition,0%
C#Cc1n[nH]c2c(-c3cn([C@@H](C)c4ccccn4)c(=O)[nH]c3=O)cc(F)cc12,enzyme activity,inhibitor,,0.1 µM,inhibition,6.5%
COc1cc(Nc2ncc(F)c(Nc3ccc4c(n3)NC(=O)C(C)(C)O4)n2)cc(OC)c1OC,binding,,,10 µM,inhibition,86%
